Bioassay records deposited in PubChem BioAssay by Sanford-Burnham Center for Chemical Genomics.
Compounds with a hit are over-represented: about 1.5% of the library has one in this group of screens.
APJ ag: activates the human apelin receptor APJ; P35414; CHO-K1 APJ PathHunter beta-arrestin, luminescence; 0% DMSO wells, 100% apelin; activation, % at 20 µM; actives 0.11% (n = 330,000);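 active means activation more than six SD over the plate average, tested at 20 µM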
Target sequence (P35414 whole entry, looked up): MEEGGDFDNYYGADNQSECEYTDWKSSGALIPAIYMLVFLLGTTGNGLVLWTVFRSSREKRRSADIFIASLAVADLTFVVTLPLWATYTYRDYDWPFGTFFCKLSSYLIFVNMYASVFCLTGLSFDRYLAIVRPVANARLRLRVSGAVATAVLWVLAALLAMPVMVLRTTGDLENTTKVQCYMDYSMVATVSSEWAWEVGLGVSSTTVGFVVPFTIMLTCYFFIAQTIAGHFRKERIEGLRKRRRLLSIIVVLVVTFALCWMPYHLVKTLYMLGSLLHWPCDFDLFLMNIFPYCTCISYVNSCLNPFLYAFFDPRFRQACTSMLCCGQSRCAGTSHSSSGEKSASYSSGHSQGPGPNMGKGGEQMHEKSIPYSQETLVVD
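Material: CHO-K1 APJ beta-arrestin complementation cell line; Input: cell density 1000 per well; Incubation: compound stimulation 90 min at 25 °C, detection 60 min; Signal: luminescence from split beta-galactosidase complementation, Galacton Star/Emerald II substrate; Controls: DMSO-only wells as negative, 10 nM Apelin-13 as positive control.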
CXCR6 block: inhibitors of human CXCR6 receptor; actives 0.36% (n = 360,000); O00574; inhibition, % at 20 µM; CHO-K1 PathHunter CXCR6 beta-arrestin, luminescence; AID 602244; in the data active means inhibition above about 34%, passing the limit was not always enough;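 further: antagonist mode with CXCL16 agonist at 10 nM final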
EBI2 block: EBI2 (human) antagonism | AID 651636 | inhibition, % at 5 µM | P32249 | actives 0.81% (n = 360,000) | EBI2 beta-arrestin recruitment, luminescence, 7a,25-OHC stimulated; in the data active means inhibition above about 38%;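 further: enzyme fragment complementation signal reports receptor beta-arrestin coupling in cells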
CCR6 antagonist: CCR6 (human) receptor antagonism; inhibition, % at 20 µM; CHO-K1 CCR6 PathHunter beta-arrestin, luminescence, CCL20-stimulated; actives 0.49% (n = 340,000);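 active means compounds whose inhibition of the agonist-driven luminescence signal at 20 µM reaches about 50%, limit read from the data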;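 further: cells stimulated with CCL20 at 14 nM final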
Target sequence (P51684 whole entry, looked up): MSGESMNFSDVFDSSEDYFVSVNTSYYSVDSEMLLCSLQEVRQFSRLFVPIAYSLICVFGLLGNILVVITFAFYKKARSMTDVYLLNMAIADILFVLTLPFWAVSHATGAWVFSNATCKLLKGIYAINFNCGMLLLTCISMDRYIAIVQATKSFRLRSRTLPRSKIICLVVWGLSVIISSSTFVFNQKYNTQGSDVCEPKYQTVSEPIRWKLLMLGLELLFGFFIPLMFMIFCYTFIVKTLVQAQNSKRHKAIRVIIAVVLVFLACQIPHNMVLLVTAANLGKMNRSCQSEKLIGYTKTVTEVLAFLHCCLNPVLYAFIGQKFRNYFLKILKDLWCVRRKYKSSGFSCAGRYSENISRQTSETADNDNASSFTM
APJ antagonist: blocks the human apelin receptor APJ | P35414 | CHO-K1 APJ beta-arrestin complementation, luminescence | inhibition, % at 20 µM | actives 0.32% (n = 330,000);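 active means inhibition above about 40% at 20 µM, limit read from the data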;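 further: cells challenged with 10 nM apelin-13 agonist together with compound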
CXCR6 confirm: confirmation of human CXCR6 receptor antagonists; shares compounds with CXCR6 block; CHO-K1 CXCR6 PathHunter beta-arrestin, luminescence; inhibition, % at 20 µM; actives 65% (n = 700);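 active means mean inhibition over four retests above 40%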;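 further: receptor stimulated with 10 nM CXCL16 agonist; beta-galactosidase fragment complementation upon beta-arrestin recruitment to receptor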
EBI2 conf: confirmation of human EBI2 receptor antagonists. inhibition, % at 5 µM. actives 29% (n = 2,400). EBI2 beta-arrestin luminescence, 7a,25-OHC antagonism. AID 651997. shares compounds with EBI2 block;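 active means inhibition of at least 50%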
EBI2 agonist: counter-screen for EBI2 antagonists: EBI2 agonist activity. activation, % at 5 µM. EBI2-expressing cells, agonist mode, luminescence, 60 min; 0% vehicle, 100% 7α,25-dihydroxycholesterol control. 2,400 tested, under 10 active. shares compounds with EBI2 block;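 active means activation of at least 50%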
bGal cs: beta-galactosidase inhibition counter-screen. shares compounds with EBI2 block. purified beta-galactosidase, luminescent Galacton Star, 15 min. inhibition, % at 5 µM. actives 1% (n = 2,400). AID 652176;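 active means replicate-average signal at least 3 plate SD below neutral wells, shown as high inhibition, flagging enzyme-inhibiting false positives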;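 further: higher means stronger loss of beta-gal luminescence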
Each line names hits and unclear results; the compound was inactive in the other large screens (follow-up assays come after a bar, where shown).

O=[N+]([O-])c1ccc(/C=N/Nc2nc(NCc3ccccc3)nc(N3CCOCC3)n2)cc1	none
COc1ccc(-c2csc(N3C(=O)CNC3=S)n2)cc1	CXCR6 block 43, CCR6 antagonist 60 (no result: APJ ag, APJ antagonist) | CXCR6 confirm inactive
Cc1cnc(C(=O)Nc2cccc3cccnc23)cn1	CXCR6 block 51, CCR6 antagonist 56 (no result: APJ ag, APJ antagonist) | CXCR6 confirm inactive
CS(=O)(=O)Nc1cccc(NC(=O)c2cccc3c(-c4ccc(F)c(F)c4)coc23)c1	none (no result: APJ ag, CCR6 antagonist, APJ antagonist)
C/C(=C\C(=O)c1ccc(Br)cc1)NNC(=O)c1ccc(O)cc1	none
COCCNC(=O)C1(C)CCCN(C(=O)c2ccccc2)C1 (stereo not given)	none (no result: APJ ag, CCR6 antagonist, APJ antagonist)
CCC1NC(=O)c2cc3ccccc3cc2-n2c1nc1cc(C)cc(C)c1c2=O (stereo not given)	CXCR6 block 59.8, EBI2 block 85.6 (no result: APJ ag, CCR6 antagonist, APJ antagonist) | CXCR6 confirm inactive | EBI2 conf 68.7 | EBI2 agonist inactive | bGal cs inactive
COc1ccccc1OCC(=O)NC1CCCc2ccccc21 (stereo not given)	none
COc1ccccc1-c1noc(CCC(=O)Nc2cccc(C)c2)n1	CXCR6 block 61.8 | CXCR6 confirm inactive
Cc1ccc(F)cc1CNC(=O)C1CCC(=O)N(C2CC2)C1 (stereo not given)	CXCR6 block 38 | CXCR6 confirm inactive
Fc1ccccc1NC(=S)NNc1ncc(C(F)(F)F)cc1Cl	CXCR6 block 50.3, CCR6 antagonist 68.2 | CXCR6 confirm inactive
S=C(SSC(=S)N1CCOCC1)N1CCOCC1	none (no result: APJ ag, CCR6 antagonist, APJ antagonist)
CCc1ccccc1OCC(=O)Nc1nc(-c2cccnc2)cs1	CXCR6 block 51.3, CCR6 antagonist 75.9 | CXCR6 confirm 64.1
COc1cc(C=C2CN(C)C(=O)C2=O)ccc1O	none (no result: APJ ag, CCR6 antagonist, APJ antagonist)
C=CCN(C(=O)CSC1=NC(=O)CN1C(C)=O)c1nc(C)c(-c2ccccc2)s1	CXCR6 block 40 | CXCR6 confirm inactive
COc1ccc(Cl)cc1N(CC(=O)NCc1ccccn1)S(=O)(=O)c1ccc(C)cc1	none (no result: APJ ag, CCR6 antagonist, APJ antagonist)
O=C1c2cccc3c([N+](=O)[O-])ccc(c23)C(=O)N1c1ccccn1	CXCR6 block 51.8 (no result: CCR6 antagonist) | CXCR6 confirm 52.5
CCOC(=O)Cc1csc(NC(=O)/C=C\c2ccccc2)n1	none
CCCCNC(=O)C[C@@H]1C[C@@]2(C(=O)OC)CC(C)(C)CC=C2N(Cc2ccc3c(c2)OCO3)C1=O	none (no result: APJ ag, CXCR6 block, CCR6 antagonist, APJ antagonist)
Cc1cc(C)c(OCC(=O)Nc2nc(-c3ccccn3)cs2)c(C)c1	CXCR6 block 51.6 (no result: CCR6 antagonist) | CXCR6 confirm inactive
O=S(=O)(O)c1ccc(N=Nc2ccccc2)cc1	none
FC(F)(F)c1cnc(NNC(=S)Nc2ccccc2)c(Cl)c1	CXCR6 block 73.1 (no result: APJ ag, CCR6 antagonist, APJ antagonist) | CXCR6 confirm 73.6
Cc1nnc(Cc2ccccc2)c2n[nH]c(C)c12	none (no result: APJ ag, CCR6 antagonist, APJ antagonist)
CCc1nnc(NS(=O)(=O)c2ccc(NS(=O)(=O)c3ccccc3[N+](=O)[O-])cc2)s1	none
O=C(Nc1cccc(N2C(=O)C=CC2=O)c1)c1cccs1	CXCR6 block 77.0 (no result: CCR6 antagonist) | CXCR6 confirm inactive
CCOc1ccc(N(CC(=O)Nc2ccccc2C(=O)N2CCOCC2)S(=O)(=O)c2ccc(F)cc2)cc1	CXCR6 block 70.4 | CXCR6 confirm inactive
CC(C)c1ccc(NC(=S)Nc2ccc3[nH]c(=O)[nH]c3c2)cc1	none
CC(=O)Oc1c(/C=C(\C#N)C(N)=O)[nH]c2ccccc12	CXCR6 block 42 (no result: APJ ag, APJ antagonist) | CXCR6 confirm inactive
CCC[N+](CC#Cc1ccccc1)(CCC)CC(=O)OC	none
COc1cccc(C(C(=O)NC2CCCCC2)N(C(=O)Cc2cccs2)c2ccc(-n3cnnn3)c(OC)c2)c1 (stereo not given)	none
CC1=C(C(=O)N(C)C)CC(CC(=O)NC2CCCCC2)C(=O)N1CCCN1CCCC1=O (stereo not given)	none (no result: APJ ag, CCR6 antagonist, APJ antagonist)
CS(=O)(=O)N(CC(=O)Nc1ccccc1C(=O)N1CCOCC1)c1cccc(F)c1	none
CCOC(=O)c1sc2nc(SCC#N)n(CC3CCCO3)c(=O)c2c1C (stereo not given)	CXCR6 block 60.9 | CXCR6 confirm inactive
CC(C)(C)S(=O)N1Cc2cc(C(=O)NCc3ccc4c(c3)OCO4)nc(-c3cccc(-c4ccncc4)c3)c2[C@H]1CCO (stereo not given in full)	none (no result: APJ ag, CCR6 antagonist, APJ antagonist)
O=C(COc1ccc(-c2nnco2)cc1)N1CCOCC1	none
CCNC(=S)N1CCN(c2ccc([N+](=O)[O-])cc2)CC1	none
COc1ccccc1CNC(=O)C1(C)CCN1C(=O)C1(c2ccccc2)CC1 (stereo not given)	none (no result: APJ ag, CCR6 antagonist, APJ antagonist)
CC1(C)Cc2ccccc2C(NNC(=O)c2ccccn2)=N1	CXCR6 block 45.4 | CXCR6 confirm 40.9
O=C1NC(Cc2ccccc2)c2nc3ccc(F)cc3c(=O)n2-c2ncccc21 (stereo not given)	none (no result: APJ ag, CCR6 antagonist, APJ antagonist)
CCCCCCCCNCCS(=O)(=O)NC1CCCCC1	none (no result: APJ ag, APJ antagonist)
O=C1C=C(c2ccc(-c3ccccc3)c(F)c2)C[C@@H](c2ccc(Cl)cc2)C1	none
CCc1nc2c(OCCC3CCCCC3)cccn2c1N(C)C(=O)c1ccc(C)cc1	CXCR6 block 41.8 (no result: APJ ag, CCR6 antagonist, APJ antagonist) | CXCR6 confirm 48.3
CCc1cccc2c(C(=O)C(F)(F)F)cn(CC(=O)NCC3CCCO3)c12 (stereo not given)	CXCR6 block 46 | CXCR6 confirm inactive
C=CCN(CC=C)C(=S)NC(=O)c1ccc(C)c(Br)c1	CXCR6 block 48.9 | CXCR6 confirm 54.4
C=CCN(CC=C)C(=S)NC(=O)c1ccc(-c2ccccc2)cc1	CXCR6 block 52.8 (no result: CCR6 antagonist) | CXCR6 confirm 72.8
CC1(C(=O)Nc2ccc3c(c2)OCCO3)CSCC(=O)N1CCc1ccccc1F (stereo not given)	none (no result: APJ ag, CXCR6 block, CCR6 antagonist, APJ antagonist)
O=S1(=O)C[C@H](N2CCN(CCO)CC2)[C@@H](COCc2ccccc2)N1	none (no result: APJ ag, CCR6 antagonist, APJ antagonist)
CCOC(=O)N1CCN(C(=O)C[C@@H]2C[C@@]3(C(=O)OCC)CCC=C3N(Cc3cccc4ccccc34)C2=O)CC1	none (no result: APJ ag, CCR6 antagonist, APJ antagonist)
CN1CCN(c2cc(CNC[C@H]3O[C@@H](n4cnc5c(=O)[nH]c(N)nc54)[C@H](O)[C@@H]3O)ccc2F)CC1	none (no result: APJ ag, CCR6 antagonist, APJ antagonist)
CCn1nc(NC(C)=O)c2cc3ccc(C)cc3nc21	CXCR6 block 44 | CXCR6 confirm inactive
N#Cc1c(C#N)c(SSc2c(C#N)c(C#N)c(N)n2-c2ccccc2)n(-c2ccccc2)c1N	CXCR6 block 100.6, CCR6 antagonist 109.1 (no result: APJ ag, APJ antagonist) | CXCR6 confirm 84.5
Cc1cc(C)c(C#N)c(SCC(O)CS(=O)(=O)Cc2ccccc2)n1 (stereo not given)	none
